Results as given in ChEMBL document CHEMBL1777791, “Protective effect of ε-viniferin on β-amyloid peptide aggregation investigated by electrospray ionization mass spectrometry” (Bioorg Med Chem, 2011).
pIC50: −log10 of the molar value. The source made the active and inactive calls. No cut-off for these calls is given here.

Key:
[1] = Binding affinity to amyloid beta (1 to 40) assessed as non-covalent protein-compound complex formation at 10 uM using 35% methanol by electrospray ionization mass spectrometry analysis
In short: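 ESI ion-trap MS by direct infusion at 180 µL/h. Aβ(1-40) and compound mixed 1:1 molar (10 µM) in 35% methanol. Spectra recorded over m/z 150–2000 in positive and negative ion modes at normal scan resolution. Non-covalent complex ions identified.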

PC-12 [2] = test: Antiamyloidogenic activity in rat PC12 cells assessed as protection against amyloid beta (1 to 42)-induced cell death at 10 uM after 24 hrs by MTT assay; assay type: functional
In short: (§1)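 PC12 cells kept in DMEM-Glutamax with 15% heat-inactivated horse serum, 2.5% FBS and antibiotics at 37 °C, 10% CO2, on poly-D-lysine. Seeded 10,000 cells/well and grown 24 h. Aβ was preincubated with or without compound at 37 °C for 48 h, diluted in medium and added (Aβ final 10 µM). After 24 h, MTT 0.5 mg/ml for 3 h at 37 °C, DMSO solubilisation, A595. Read-out is % of control cells.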

PC-12 [3] = test: Antiamyloidogenic activity in rat PC12 cells assessed as protection against amyloid beta (25 to 35)-induced cell death at 10 uM after 24 hrs by MTT assay; assay type: functional; in short: as §1
[4] = Inhibition of amyloid beta (1 to 40) fibril formation at 5 uM by UV-visible spectrometry analysis
In short: (§2)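 Full-length Aβ stock (1 mM) prepared in sterile water at 4 °C by brief vortexing, then sonicated 10 min. Polyphenol stock 1 mg/mL in MeOH. Reaction used 10 mM phosphate buffer, pH 7.2, 50 µM peptide final and polyphenol at 5 or 10 µM final. Fibril formation followed by UV–visible spectrophotometry.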

PC-12 [5] = test: Antiamyloidogenic activity in rat PC12 cells assessed as protection against amyloid beta (1 to 40)-induced cell death at 10 uM after 24 hrs by MTT assay; assay type: functional; in short: as §1
[6] = Inhibition of amyloid beta (1 to 42) fibril formation at 10 uM by UV-visible spectrometry analysis; in short: as §2
[7] = Inhibition of amyloid beta (25 to 35) fibril formation by UV-visible spectrometry analysis
In short: (§3)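 Aβ(25-35) stock (1 mM) prepared in sterile water at 4 °C by brief vortexing, then sonicated 10 min. Polyphenol stock 1 mg/mL in MeOH. Reaction used 10 mM phosphate buffer, pH 7.2, 100 µM peptide final and polyphenol at 5 or 10 µM final. Fibril formation followed by UV–visible spectrophotometry.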

[8] = Inhibition of amyloid beta (25 to 35) fibril formation at 10 uM by UV-visible spectrometry analysis; in short: as §3
[9] = Inhibition of amyloid beta (1 to 40) fibril formation at 10 uM by UV-visible spectrometry analysis; in short: as §2
PC-12 [10] = test: Cytotoxicity against rat PC12 cells up to 10 uM after 24 hrs by MTT assay; conditions: pc-12, 24 h
[11] = Inhibition of amyloid beta (1 to 42) fibril formation at 5 uM by UV-visible spectrometry analysis; in short: as §2

| SMILES | Activity [1] | Activity (PC-12 [2]) | Activity (PC-12 [3]) | inhibition [4] | Activity (PC-12 [5]) | inhibition [6] | pIC50 [7] | inhibition [8] | inhibition [9] | Activity (PC-12 [10]) | inhibition [11] |
| --- | --- | --- | --- | --- | --- | --- | --- | --- | --- | --- | --- |
| O=C(O)/C=C/c1ccc(O)cc1 | inactive |  |  |  |  |  |  |  |  |  |  |
| OC[C@H]1O[C@@H](Oc2cc(/C=C/c3ccc(O)cc3)c3c(c2)O[C@H](c2ccc(O)cc2)[C@H]3c2cc(O)cc(O)c2)[C@H](O)[C@@H](O)[C@@H]1O | Active | 87% | 80% | 59% | 79% | 89% | > 6.00 | 93% | 97% | Non-toxic | 70% |
| Oc1ccc(/C=C/c2cc(O)cc(O)c2)cc1 |  |  |  | 22% |  | 61% |  | 63% | 52% |  |  |
